Experimental data reported in PubChem BioAssay AID504383 (The Scripps Research Institute Molecular Screening Center, 2011).
In all, about 2,500 compounds went through this assay and about 1,200 (48%) were called active.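 How the source made its calls: active means mean activation above the low control average plus 3 SD, as set in the primary screen (cut at about 12% in these data); inactive means the rest.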 So high a share suggests a set chosen from earlier hits. The list shows a part of the results.

target: Troponin I, cardiac muscle (Homo sapiens) + Troponin T, cardiac muscle (Homo sapiens) + Troponin C, slow skeletal and cardiac muscles (Homo sapiens) (UniProt P19429+P45379+P63316); experiment: calcium sensitizers of cardiac thin filaments – biochemical, IANBD-TnC fluorescence, triplicate, confirmation (AID 504383); conditions: IANBD-labeled cardiac RTF, Ca2+ sensitivity fluorescence; at 7.2 µM; hits give high values; scaled from EC20 to saturating calcium; tested at EC20 calcium, 0.472 mM;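 further: 0% = DMSO at 0.472 mM calcium and 100% = DMSO at 2.9 mM calcium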
Outline: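 material = labelled regulated thin filaments | probe or stimulus = Ca2+ 0.472 mM, EC20 level | dosing = single nominal compound dose of 7.2 µM | schedule = 15 min at 25 °C | signal = fluorescence intensity of labelled filaments | evaluation = fluorescence gain scaled between EC20 and EC100 calcium controls | benchmarks = low control EC20 calcium, high control EC100 calcium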

| SMILES | activation |
| --- | --- |
| COc1ccc(C2C(C(=O)c3ccccc3)N3c4ccccc4C=CC3C2[N+](=O)[O-])cc1 (configuration not stated) | 47.8% (active) |
| COc1ccc(C(=O)NCC(=O)N2CCN(C(=O)c3ccco3)CC2)cc1OC | 47.6% (active) |
| Cc1n[nH]c(C)c1N1C(=O)c2cccc3c(N4CCCCCC4)ccc(c23)C1=O | 5.61% (inactive) |
| COc1ccc2cc(C(=O)N/N=C/c3sc4ccccc4c3O)ccc2c1 | 277% (active) |
| C=CCN1C=CC(=CC=C(C#N)C#N)C=C1 | 668% (active) |
| Cc1ccc(SCC(=O)OCC(=O)NCc2cccs2)cc1 | 12.8% (active) |
| COc1cccc(CNC(=O)CN(C)S(=O)(=O)c2ccc3c(c2)c(=O)n(C)c(=O)n3C)c1 | 11.5% (inactive) |
| CCOC(=O)c1ccc(-n2c(CCC(=O)O)ccc2-c2cccs2)cc1 | 2.47% (inactive) |
| CC(=O)Nc1sc(/C(C#N)=C\c2cccc(Cl)c2)nc1-c1ccc(C)cc1 | 49.1% (active) |
| Cc1cn2c(N)c(C=C3C=C(Cl)C(=O)C(Cl)=C3)c(=O)nc2s1 | 17.6% (active) |
| COc1ccc(N2CC(C(=O)Nc3nc(-c4ccccc4)c(C(C)=O)s3)CC2=O)c(OC)c1 (configuration not stated) | 12.4% (active) |
| COc1ccc(Cc2n[nH]c(=O)c3ccccc23)cc1OC | 5.9% (inactive) |
| O=C(c1cccc(F)c1)N1CCN(C(=O)c2cc(-c3ccc(Cl)cc3Cl)on2)CC1 | 3.41% (inactive) |
| CCC(CC)c1nc(C#N)c(NC(C)c2ccccc2)o1 (configuration not stated) | 3.34% (inactive) |
| CCOC(=O)CC(=O)CSc1nc(-c2ccc3c(c2)OCO3)cc(C(F)(F)F)c1C#N | 13.6% (active) |
| CCN(CC)CCCC(C)n1c2nc(=O)[nH]c(=O)c-2nc2cc(Cl)ccc21 (configuration not stated) | 7.49% (inactive) |
| O=c1cc2oc3cc(O)c(O)cc3c(-c3ccccc3O)c-2cc1O | 16.1% (active) |
| COc1ccc(C2C(C#N)=C(N)SC(N)=C2C#N)cc1OC | 6.65% (inactive) |
| CN1C/C(=C\c2ccc(N3CCOCC3)cc2)C(=O)/C(=C/c2ccc(N3CCOCC3)cc2)C1 | 11.8% (active) |
| COCCNC(=O)C(c1ccc(C)o1)N(Cc1ccc(F)cc1)C(=O)Cn1nnc2ccccc21 (configuration not stated) | 4.47% (inactive) |
| O=C1CCc2cc(S(=O)(=O)NC3CCCCC3)ccc2N1 | 12.4% (active) |
| Nc1nc(SCC(=O)Nc2ccc(Cl)cc2)[nH]c(=O)c1-c1ccccc1 | 5.51% (inactive) |
| COCCn1c(C)cc(C(=O)COC(=O)c2ccc(Cl)c(S(N)(=O)=O)c2)c1C | 13% (active) |
| O=C(/C=C/c1cn(CC(O)CN2CCCCC2)c2ccccc12)c1cccs1 (configuration not stated) | 55.5% (active) |
| CCN1CCN(Cc2c(O)ccc3c2O/C(=C\C=C\c2ccccc2OC)C3=O)CC1 | 8.36% (inactive) |

| SMILES | activation |
| --- | --- |
| O=C1CCN2C=Nc3cccc4ccc1c2c34 | 13.7% (active) |
| O=C1CCCC(=NNC(=O)c2cc3ccccc3cc2O)C1 | 8.36% (inactive) |
| COc1ccc(/C=C2\SC(=O)N(CCC(=O)N3CCN(C)CC3)C2=O)cc1 | 5.35% (inactive) |
| Cc1noc(NS(=O)(=O)c2ccc(NC(=O)CSc3nc4c(cc3C#N)CCC4)cc2)c1C | 12.5% (active) |
| COc1cc(/C=C2\SC(=Nc3ccc(Cl)c(C(=O)O)c3)NC2=O)c(Br)c(Br)c1O | 54% (active) |
| Cc1cc(C)n2nc3nc4c(cc3c2n1)CCCC4 | 89.3% (active) |
| Cc1[nH]c(=S)c(C#N)c(C)c1CCC#N | 8.9% (inactive) |
| Nc1nc(NCCCN2CCOCC2)nc(Nc2cccc(Cl)c2)c1[N+](=O)[O-] | 5.57% (inactive) |
| O=C(c1ccc(Cl)cc1)n1cnc2ccccc21 | 7.26% (inactive) |
| Cc1cc2nc3c(=O)n(C4CCCCC4)c(=O)[nH]c3nc2cc1N | 17.8% (active) |
| Cc1csc(NS(=O)(=O)c2cccc([N+](=O)[O-])c2)n1 | 10.9% (inactive) |
| CC(C)(C)NC(=O)NC(=O)Cn1ccsc1=N | 135% (active) |
| Cc1ccc2oc3c(SCc4nc5ccccc5[nH]4)nc(C)nc3c2c1 | 21.2% (active) |
| COc1cccc(/C=C/C(=C2\C(=O)N(c3ccccc3)N=C2C)c2ccc(Br)cc2)c1OC | 4.48% (inactive) |
| Cc1cc(C)n(NC(=S)NC2CCCCC2)c(=O)c1C#N | 7.29% (inactive) |
| N=c1n(Cc2ccccc2)c2ccccc2n1CC(O)c1ccco1 (configuration not stated) | 29.1% (active) |
| Cc1ccc(NC(=O)C(OC(=O)c2ccc(F)cc2)c2ccccc2)cc1Cl (configuration not stated) | 8.32% (inactive) |
| COc1cc(N2CCCC2)c(OC)cc1/C=C(/C#N)c1cccc(Br)c1 | 8.22% (inactive) |
| CC(C)CC[n+]1ccccc1/C=C/c1ccc(N(C)C)cc1 | 7% (inactive) |
| Cc1cccc(NC2=Nc3ccccc3N3C2=Nc2c(c(C)nn2-c2ccccc2)C3c2ccc(O)c(O)c2)c1 (configuration not stated) | 362% (active) |
| O=C(NCc1cccc(F)c1)c1cccc2c1C(=O)c1ccc(N3CCC(Cc4ccccc4)CC3)cc1S2(=O)=O | 14.5% (active) |
| N#C/C(=C\c1ccc(-c2ccccc2C(=O)O)o1)c1nc2ccccc2[nH]1 | 14.2% (active) |
| O=c1ccc2cc3c4c(c2o1)CCCN4CCC3 | 33.6% (active) |
| O=C(Nc1ccc(Br)cc1)C(c1ccccc1)c1ccccc1 | 3.94% (inactive) |
| COC(=O)[C@H](Cc1ccccc1)NC(=O)Nc1ccc(OC)cc1 | 4.56% (inactive) |

| SMILES | activation |
| --- | --- |
| CCn1c(O)c(/C=N/N=C/c2ccc(OC)cc2)c2cc(C3=NNC(=O)CC3)ccc21 | 20.9% (active) |
| COC(=O)C1=COC(C)C2CN3CCc4c([nH]c5cc(OC)c(OC)cc45)C3CC12 (configuration not stated) | 15.2% (active) |
| O=C(/C=C/c1cccc(F)c1)Nc1cc(S(=O)(=O)N2CCOCC2)ccc1N1CCCC1 | 9.19% (inactive) |
| CC(=O)c1cc(NC(=O)c2ccc(Cl)cc2)c(=O)oc1/C=C/N(C)C | 5.44% (inactive) |
| CCOC(=O)/C(=C\c1c[nH]c2ccccc12)NC(C)=O | 31.7% (active) |
| COCCNC(=O)CSc1nc(N)c(NC(=O)c2ccccc2F)c(=O)[nH]1 | 11.4% (inactive) |
| CN1Cc2c(N)cccc2C(c2ccccc2)C1 (configuration not stated) | -1.03% (inactive) |
| CCN1/C(=C/C=C2/SC(=Nc3cccc4ncccc34)N(C)C2=O)Sc2ccccc21 | 28.3% (active) |
| CCCCCCCCOc1ccc(C2OC34CCCCC3C(C#N)(C#N)C2(C#N)C(=N)O4)cc1 (configuration not stated) | 17.2% (active) |
| Cc1ccc(/C=C2/NC(=O)N(Cc3ccccc3F)C2=O)s1 | 7.33% (inactive) |
| C/C(=N\NC(=O)c1ccccc1)c1ccc(NC(=O)c2cccs2)cc1 | 3.16% (inactive) |
| O=C1/C(=C/c2ccc(N3CCCC3)cc2)NC(=S)N1C1CC1 | 1.84% (inactive) |
| O=C(COC(=O)C1(c2ccccc2F)CCCC1)Nc1ncc(C(F)(F)F)cc1Cl | 4.8% (inactive) |
| Nc1c(S(=O)(=O)c2ccccc2)c2nc3ccccc3nc2n1Cc1ccco1 | 79.2% (active) |
| NC(=O)C1CCN(C(=O)c2ccc(-c3ccccc3)cc2)CC1 | 64.1% (active) |
| Cc1ccc[n+](-c2nc([O-])sc2C=O)c1 | 64.2% (active) |
| COc1ccc(CN2CCC(=O)N([C@H](CO)c3ccccc3)CC2)cc1 | 21.1% (active) |
| O=C(CN1CCN(c2ccccc2F)CC1)NCc1ccc(Cl)cc1 | 13% (active) |
| COc1cccc(C2C(C#N)=C(N)Oc3cc(C)oc(=O)c32)c1OC (configuration not stated) | 23% (active) |
| O=C(Nc1cnn(Cc2c(Cl)cccc2Cl)c1)C(c1ccccc1)c1ccccc1 | 4.3% (inactive) |
| N#C/C(=C/c1ccc(N2CCOCC2)o1)C(=O)Nc1ccccc1 | 2.26% (inactive) |
| O=C(N/N=C/c1cc([N+](=O)[O-])ccc1N1CCNCC1)c1ccc([N+](=O)[O-])cc1 | 19% (active) |
| CCOC(=O)c1ccc(N2C(=O)C3C(C2=O)C(C(=O)c2ccc(Cl)cc2)N2CCCC32)cc1 (configuration not stated) | 12.8% (active) |
| CN(CC(=O)Nc1ccccc1Cl)C(=O)c1cc(=O)[nH]c2ccccc12 | 49.3% (active) |
| C=CCn1cc(/C=C/c2cc[n+](C)cc2)c2ccccc21 | 5.8% (inactive) |

| SMILES | activation |
| --- | --- |
| O=C(Oc1ccc2ccc(=O)oc2c1)c1cccs1 | 1.63% (inactive) |
| CN(C)c1ccc(/C=N/N(CCO)C2=NS(=O)(=O)c3ccccc32)cc1 | 13.5% (active) |
| CC1(C)CC(=O)C=C(NCc2ccc(Cl)c(Cl)c2)C1 | 3.4% (inactive) |
| Cc1cc2cc(C=C(C#N)C#N)c(Cl)nc2cc1C | 1.28% (inactive) |
| CCOC(=O)c1c(-c2ccccc2)csc1NC(=O)/C(C#N)=C\c1ccc(O)c(OC)c1 | 11.3% (inactive) |
| COCCn1c(-c2ccc(C)cc2)nc2oc3cc(OC)ccc3c(=O)c2c1=O | 10.7% (inactive) |
| O=C(Cc1ccc(NC(=O)C2CCCN(C(=O)C3CCCCC3)C2)cc1)Nc1cccc(C(=O)N2CCCC2)c1 (configuration not stated) | 13.2% (active) |
| NC(=O)c1c(NC(=O)C2COc3ccccc3O2)sc2c1CCN(Cc1ccccc1)C2 (configuration not stated) | 5.35% (inactive) |
| CC(C)(C)OC(=O)N1CC=C2C(C#N)=C(N)C(C#N)(C#N)C(c3cccs3)C2C1 (configuration not stated) | 8.81% (inactive) |
| COc1cc(OC)cc(C(=O)N(Cc2ccco2)c2c(N)n(Cc3ccccc3)c(=O)[nH]c2=O)c1 | 7.79% (inactive) |
| Cc1ccnc(N/C=C(\C#N)c2nc(-c3cccc(Br)c3)cs2)c1 | 27.5% (active) |
| O=C1CCC(=O)N1CC(O)COc1ccccc1 (configuration not stated) | 255% (active) |
| CCN1C(=O)/C(=C/C=C2/CCCN2C)OC1=S | 12.9% (active) |
| COc1ccc(/C=[N+](\[O-])C2N(c3ccccc3)C(=S)SC2(C)C)cc1OC (configuration not stated) | 5.83% (inactive) |
| CCOC(=O)c1nc2cc3n(c(CC(C)C)c-2c1C)CC(C)=C3C | 1.31% (inactive) |
| Nc1ccc2nc3c(=O)n(C4CCCCC4)c(=O)[nH]c3nc2c1 | 16.6% (active) |
| COc1ccc(OC(C)C(=O)Nc2cccc(OC)c2)cc1 (configuration not stated) | 7.49% (inactive) |
| FC(F)(F)c1cccc(-c2nc(COc3ccc(Cl)cc3Cl)no2)c1 | 5570% (active) |
| COCCCNc1c2c3c(cccc3[nH]c1=O)C(=O)c1ccccc1-2 | 13.2% (active) |
| O=[N+]([O-])c1ccc(N(c2ccccc2)c2ccccc2)cc1 | 14.5% (active) |
| COc1cccc(/C=C(/C#N)c2nc3ccccc3[nH]2)c1OC(C)C(=O)O (configuration not stated) | 5.66% (inactive) |
| Cc1cc(C)n(-c2ccc([N+](=O)[O-])cc2-c2nn[nH]n2)n1 | 7.13% (inactive) |
